Measurements: ChEMBL document CHEMBL1629621, “Evaluation of strategies for improving proteolytic resistance of antimicrobial peptides by using variants of EFK17, an internal segment of LL-37” (Antimicrob Agents Chemother, 2009)
In brackets after ≈: the same amount, converted by molar mass. Activity calls are given as the source filed them. No cut-off for these calls is given here. Where a SMILES comes first, the peptide text is derived from it.

Key:
[1] = test system: Pseudomonas aeruginosa; assay: Antimicrobial activity against Pseudomonas aeruginosa ATCC 27853 after 21 hrs by broth microdilution method; format: functional; conditions: ATCC 27853, 21 h
In short: (§1)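 Microtiter broth dilution at 37°C for 21 h in DEAE-refined LB medium prepared in 10 mM Tris, pH 7.4. Bacteria were grown overnight in 3% trypticase soy broth, rinsed in Tris and used at about 10^6 CFU/ml. Final peptide was 0.6–80 µM in twofold steps. Growth was read visually as pellet and at OD540. MIC is >95% inhibition with no visible pellet. Two separate experiments.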

[2] = test system: Staphylococcus aureus; assay: Antimicrobial activity against Staphylococcus aureus 2844 after 21 hrs by broth microdilution method; format: functional; conditions: Staphylococcus aureus, 2844, 21 h; in short: as §1
[3] = test system: Pseudomonas aeruginosa; assay: Antimicrobial activity against Pseudomonas aeruginosa 15159 after 21 hrs by broth microdilution method; format: functional; conditions: Pseudomonas aeruginosa, 15159, 21 h; in short: as §1
[4] = test system: Staphylococcus aureus; assay: Antimicrobial activity against Staphylococcus aureus 29213 after 21 hrs by broth microdilution method; format: functional; conditions: Staphylococcus aureus, 29213, 21 h; in short: as §1
[5] = test system: Staphylococcus aureus; assay: Antimicrobial activity against Staphylococcus aureus FDA 486 after 21 hrs by broth microdilution method; format: functional; conditions: FDA 486, 21 h; in short: as §1
[6] = Stability of the compound at 136 uM after 4 hrs in presence of human neutrophil elastase; format: ADME
In short: (§2)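 Peptide at 136 µM was incubated with protease (peptide:enzyme 300:1) for 4 h at 37°C in 10 mM Tris, pH 7.4. The reaction was stopped by boiling in Laemmli buffer, then run on Tris-Tricine 16.5% SDS-PAGE and Coomassie stained. Band densitometry gave the undegraded fraction, normalized to peptide incubated without enzyme. Two separate experiments.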

[7] = Stability of the compound at 136 uM after 4 hrs in presence of […] V8 protease; format: ADME; in short: as §2
[8] = Stability of the compound at 136 uM after 4 hrs in presence of aureolysin; format: ADME; in short: as §2
[9] = Stability of the compound at 136 uM after 4 hrs in presence of Pseudomonas aeruginosa elastase; format: ADME; in short: as §2
[10] = test system: Lipid bilayer; assay: Induction of DOPC-cholesterol liposome leakage in cell-free system at 0.1 to 1 uM after 45 mins; format: functional
In short: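 Carboxyfluorescein-loaded (100 mM, self-quenching) DOPC-cholesterol 3:2 unilamellar liposomes, about 110 nm, at 10 µM lipid in Tris buffer at 37°C with stirring. Peptide was added at a single concentration per experiment, between 0.01 and 1 µM. After a 10 min baseline, fluorescence increase was followed for 45 min and the limiting leakage level taken.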

[11] = test system: Lipid bilayer; assay: Binding affinity to DOPC-cholesterol liposome at 10 to 1000 uM after 45 mins by ellipsometry
In short: (§3)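 Ellipsometry on DOPC-cholesterol bilayers deposited from DDM micelles onto silica. Peptide was added cumulatively in 10 mM Tris, pH 7.4, with 5 mM glucose at 37°C; […] adds 150 mM NaCl. Each step was followed 45 min to saturation. Adsorbed amount was calculated from refractive index and thickness, with dn/dc 0.154 cm3/g. Duplicates.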

[12] = test system: HaCaT; assay: Cytotoxicity against human HaCaT assessed at 6 to 60 uM by MTT assay; format: cell-based
In short: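 HaCaT keratinocytes were seeded at 3,000 cells/well, grown to confluence in SFM-BPE-rEGF, and given 6 or 60 µM peptide overnight. MTT was then added for 1 h at 37°C and formazan dissolved in DMSO. Absorbance was read at 550 nm relative to untreated cells, with the 1% Triton X-100 signal as background. Triplicate.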

[13] = test system: HaCaT; assay: Cytotoxicity against human HaCaT assessed as LDH release at 6 to 60 uM; format: cell-based
In short: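 HaCaT keratinocytes were seeded at 3,000 cells/well and grown to confluence in serum-free keratinocyte medium with BPE-rEGF. They were exposed overnight to 6 or 60 µM peptide in that medium. LDH release was measured against a 1% Triton X-100 control, with spontaneous release as background. Triplicate.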

[14] = Toxicity in human erythrocytes at 6 to 60 uM by hemolysis assay; format: cell-based; conditions: erythrocyte
In short: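 EDTA-treated human erythrocytes were washed and used as a 5% suspension in PBS, pH 7.4. Cells were rotated end-over-end with peptide for 1 h at 37°C, then centrifuged. Hemoglobin was read at 540 nm relative to 2% Triton X-100, with spontaneous leakage as background. Triplicate.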

[15] = test system: Lipid bilayer; assay: Binding affinity to DOPC-cholesterol liposome at 10 to 1000 uM after 45 mins by ellipsometry in presence of NaCl; in short: as §3

SMILES | MIC [1] [µM] | MIC [2] [µM] | MIC [3] [µM] | MIC [4] [µM] | MIC [5] [µM] | Stability [6] | Stability [7] | Stability [8] | Stability [9] | Activity [10] | Activity [11] | Activity [12] | Activity [13] | Activity [14] | Activity [15]
CC[C@@H](C)[C@@H](NC(=O)[C@H](CCCNC(=N)N)NC(=O)[C@H](CCC(N)=O)NC(=O)[C@@H](NC(=O)[C@H](NC(=O)[C@H](CCCNC(=N)N)NC(=O)[C@H](CCCCN)NC(=O)[C@@H](Cc1ccccc1)NC(=O)[C@H](CCC(=O)O)NC(C)=O)[C@H](C)CC)C(C)C)C(=O)N[C@@H](CCCCN)C(=O)N[C@@H](CC(=O)O)C(=O)N[C@H](Cc1ccccc1)C(=O)N[C@@H](CC(C)C)C(=O)N[C@@H](CCCNC(=N)N)C(=O)N[C@@H](CC(N)=O)C(=O)N[C@@H](CC(C)C)C(=O)N[C@H](C(N)=O)C(C)C [listing 1 of 2 here] | > 80 | > 80 | > 80 | > 80 | > 80 | – | – | – | – | – | – | – | – | – | –
CC[C@@H](C)[C@@H](NC(=O)[C@H](CCCNC(=N)N)NC(=O)[C@H](CCC(N)=O)NC(=O)[C@@H](NC(=O)[C@H](NC(=O)[C@H](CCCNC(=N)N)NC(=O)[C@H](CCCCN)NC(=O)[C@@H](Cc1ccccc1)NC(=O)[C@H](CCC(=O)O)NC(C)=O)[C@H](C)CC)C(C)C)C(=O)N[C@@H](CCCCN)C(=O)N[C@@H](CC(=O)O)C(=O)N[C@H](Cc1ccccc1)C(=O)N[C@@H](CC(C)C)C(=O)N[C@@H](CCCNC(=N)N)C(=O)N[C@@H](CC(N)=O)C(=O)N[C@@H](CC(C)C)C(=O)N[C@H](C(N)=O)C(C)C [listing 2 of 2 here] | – | – | – | – | – | Stable | Stable | Stable | Stable | – | – | – | – | – | –
CC[C@H](C)[C@H](NC(=O)[C@H](CCCNC(=N)N)NC(=O)[C@H](CCC(N)=O)NC(=O)[C@@H](NC(=O)[C@H](NC(=O)[C@H](CCCNC(=N)N)NC(=O)[C@H](CCCCN)NC(=O)[C@@H](Cc1ccccc1)NC(=O)[C@@H](N)CCC(=O)O)[C@@H](C)CC)C(C)C)C(=O)N[C@@H](CCCCN)C(=O)N[C@@H](CC(=O)O)C(=O)N[C@H](Cc1ccccc1)C(=O)N[C@@H](CC(C)C)C(=O)N[C@@H](CCCNC(=N)N)C(=O)N[C@@H](CC(N)=O)C(=O)N[C@@H](CC(C)C)C(=O)N[C@H](C(=O)O)C(C)C | – | – | – | – | – | – | – | – | – | Active | Active | – | – | – | –
CC[C@@H](C)[C@@H](NC(=O)[C@H](CCCNC(=N)N)NC(=O)[C@H](CCC(N)=O)NC(=O)[C@@H](NC(=O)[C@H](NC(=O)[C@H](CCCNC(=N)N)NC(=O)[C@H](CCCCN)NC(=O)[C@@H](Cc1ccccc1)NC(=O)[C@@H](N)CCC(=O)O)[C@H](C)CC)C(C)C)C(=O)N[C@@H](CCCCN)C(=O)N[C@@H](CC(=O)O)C(=O)N[C@H](Cc1ccccc1)C(=O)N[C@@H](CC(C)C)C(=O)N[C@@H](CCCNC(=N)N)C(=O)N[C@@H](CC(N)=O)C(=O)N[C@@H](CC(C)C)C(=O)N[C@H](C(=O)O)C(C)C [listing 1 of 2 here] | > 80 | > 80 | > 80 | > 80 | > 80 | – | – | – | – | – | – | – | – | – | –
CC[C@H](C)[C@H](NC(=O)[C@H](CCCCN)NC(=O)[C@H](CCC(=O)O)NC(=O)[C@H](CCCCN)NC(=O)[C@H](CO)NC(=O)[C@H](CCCCN)NC(=O)[C@H](CCCNC(=N)N)NC(=O)[C@H](Cc1ccccc1)NC(=O)[C@H](Cc1ccccc1)NC(=O)[C@H](CC(=O)O)NC(=O)CNC(=O)[C@H](CC(C)C)NC(=O)[C@@H](N)CC(C)C)C(=O)NCC(=O)N[C@@H](CCCCN)C(=O)N[C@@H](CCC(=O)O)C(=O)N[C@@H](Cc1ccccc1)C(=O)N[C@@H](CCCCN)C(=O)N[C@@H](CCCNC(=N)N)C(=O)N[C@H](C(=O)N[C@H](C(=O)N[C@@H](CCC(N)=O)C(=O)N[C@@H](CCCNC(=N)N)C(=O)N[C@H](C(=O)N[C@@H](CCCCN)C(=O)N[C@@H](CC(=O)O)C(=O)N[C@@H](Cc1ccccc1)C(=O)N[C@@H](CC(C)C)C(=O)N[C@@H](CCCNC(=N)N)C(=O)N[C@@H](CC(N)=O)C(=O)N[C@@H](CC(C)C)C(=O)N[C@H](C(=O)N1CCC[C@H]1C(=O)N[C@@H](CCCNC(=N)N)C(=O)N[C@H](C(=O)N[C@@H](CCC(=O)O)C(=O)N[C@@H](CO)C(=O)O)[C@@H](C)O)C(C)C)[C@@H](C)CC)C(C)C)[C@@H](C)CC [CATHELICIDIN] | 2.5 (≈ 11.2 µg/mL) | 5 (≈ 22.5 µg/mL) | 2.5 (≈ 11.2 µg/mL) | 5 (≈ 22.5 µg/mL) | 2.5 (≈ 11.2 µg/mL) | Unstable | Unstable | Unstable | Unstable | – | – | – | – | – | –
CC[C@H](C)[C@@H](NC(=O)[C@H](CCCNC(=N)N)NC(=O)[C@H](CCC(N)=O)NC(=O)[C@@H](NC(=O)[C@H](NC(=O)[C@H](CCCNC(=N)N)NC(=O)[C@H](CCCCN)NC(=O)[C@@H](Cc1ccccc1)NC(=O)[C@H](CCC(=O)O)NC(C)=O)[C@@H](C)CC)C(C)C)C(=O)N[C@@H](CCCCN)C(=O)N[C@@H](CC(=O)O)C(=O)N[C@H](Cc1ccccc1)C(=O)N[C@@H](CC(C)C)C(=O)N[C@@H](CCCNC(=N)N)C(=O)N[C@@H](CC(N)=O)C(=O)N[C@@H](CC(C)C)C(=O)N[C@H](C(N)=O)C(C)C | – | – | – | – | – | – | – | – | – | Active | – | – | – | – | –
CC(=O)N[C@@H](CCC(=O)O)C(=O)N[C@@H](Cc1c[nH]c2ccccc12)C(=O)N[C@@H](CCCCN)C(=O)N[C@@H](CCCNC(=N)N)C(=O)N[C@@H](Cc1c[nH]c2ccccc12)C(=O)N[C@H](C(=O)N[C@@H](CCC(N)=O)C(=O)N[C@@H](CCCNC(=N)N)C(=O)N[C@@H](Cc1c[nH]c2ccccc12)C(=O)N[C@@H](CCCCN)C(=O)N[C@@H](CC(=O)O)C(=O)N[C@@H](Cc1c[nH]c2ccccc12)C(=O)N[C@@H](CC(C)C)C(=O)N[C@@H](CCCNC(=N)N)C(=O)N[C@@H](CC(N)=O)C(=O)N[C@@H](CC(C)C)C(=O)N[C@H](C(N)=O)C(C)C)C(C)C (Ac-EWKRWVQRWKDWLRNLV-NH2) | 10 (≈ 24.4 µg/mL) | 5 (≈ 12.2 µg/mL) | 10 (≈ 24.4 µg/mL) | 10 (≈ 24.4 µg/mL) | 5 (≈ 12.2 µg/mL) | Stable | Stable | Stable | Unstable | Active | – | – | – | – | –
CC[C@H](C)[C@H](NC(=O)[C@H](CCCNC(=N)N)NC(=O)[C@H](CCC(N)=O)NC(=O)[C@@H](NC(=O)[C@@H](NC(=O)[C@H](CCCNC(=N)N)NC(=O)[C@H](CCCCN)NC(=O)[C@H](Cc1ccccc1)NC(=O)[C@H](CCC(=O)O)NC(C)=O)[C@@H](C)CC)C(C)C)C(=O)N[C@@H](CCCCN)C(=O)N[C@@H](CC(=O)O)C(=O)N[C@@H](Cc1ccccc1)C(=O)N[C@@H](CC(C)C)C(=O)N[C@@H](CCCNC(=N)N)C(=O)N[C@@H](CC(N)=O)C(=O)N[C@@H](CC(C)C)C(=O)N[C@H](C(N)=O)C(C)C | 10 (≈ 22.2 µg/mL) | 5 (≈ 11.1 µg/mL) | 10 (≈ 22.2 µg/mL) | 10 (≈ 22.2 µg/mL) | 5 (≈ 11.1 µg/mL) | Unstable | Unstable | Unstable | Unstable | – | Active | Toxic | Toxic | Toxic | inactive
CC[C@@H](C)[C@@H](NC(=O)[C@H](CCCNC(=N)N)NC(=O)[C@H](CCC(N)=O)NC(=O)[C@@H](NC(=O)[C@H](NC(=O)[C@H](CCCNC(=N)N)NC(=O)[C@H](CCCCN)NC(=O)[C@@H](Cc1ccccc1)NC(=O)[C@@H](N)CCC(=O)O)[C@H](C)CC)C(C)C)C(=O)N[C@@H](CCCCN)C(=O)N[C@@H](CC(=O)O)C(=O)N[C@H](Cc1ccccc1)C(=O)N[C@@H](CC(C)C)C(=O)N[C@@H](CCCNC(=N)N)C(=O)N[C@@H](CC(N)=O)C(=O)N[C@@H](CC(C)C)C(=O)N[C@H](C(=O)O)C(C)C [listing 2 of 2 here] | – | – | – | – | – | Stable | Stable | Stable | Stable | – | – | – | – | – | –
